Compound activity: PubChem BioAssay, Johns Hopkins Ion Channel Center
An excerpt weighted towards active compounds, which were near 3.8% of everything screened.
KCNQ1 block – inhibitors of human KCNQ1 channel, primary screen, cell-based, thallium flux, high-throughput | Potassium voltage-gated channel subfamily KQT member 1 (Homo sapiens), P51787 | CHO-K1 KCNQ1, FluxOR thallium flux fluorescence; active compounds read high | B-score at 10 µM | hit rate 1.3% among 310,000;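 active = compounds whose thallium flux B-score, printed positive for inhibition, exceeds three library SD while starting fluorescence stays within three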;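 note: channel opened by potassium depolarization with thallium stimulus after 20 min compound exposure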
Target sequence (P51787 whole entry, looked up): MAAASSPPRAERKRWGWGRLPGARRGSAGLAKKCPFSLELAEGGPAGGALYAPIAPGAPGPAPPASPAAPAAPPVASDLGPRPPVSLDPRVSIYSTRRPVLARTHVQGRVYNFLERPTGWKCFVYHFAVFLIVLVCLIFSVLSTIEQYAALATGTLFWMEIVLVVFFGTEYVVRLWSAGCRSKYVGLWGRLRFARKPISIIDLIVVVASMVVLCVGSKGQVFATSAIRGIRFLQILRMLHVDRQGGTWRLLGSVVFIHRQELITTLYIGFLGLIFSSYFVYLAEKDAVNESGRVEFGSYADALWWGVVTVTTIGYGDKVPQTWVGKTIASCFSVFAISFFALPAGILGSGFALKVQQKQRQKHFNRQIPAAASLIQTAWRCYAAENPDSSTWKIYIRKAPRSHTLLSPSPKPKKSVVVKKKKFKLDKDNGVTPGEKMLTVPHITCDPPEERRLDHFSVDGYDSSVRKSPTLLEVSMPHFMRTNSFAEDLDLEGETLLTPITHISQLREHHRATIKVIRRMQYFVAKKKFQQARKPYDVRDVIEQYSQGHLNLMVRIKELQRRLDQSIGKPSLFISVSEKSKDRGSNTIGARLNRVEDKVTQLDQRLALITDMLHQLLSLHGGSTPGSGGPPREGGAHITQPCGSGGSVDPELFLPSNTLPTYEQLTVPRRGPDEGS
KCNK9 block – KCNK9 potassium channel inhibitors, primary screen, HEK293 cells, thallium flux | AID 488922, 2010 | hit rate 1.2% among 310,000 | B-score at 10 µM | Potassium channel subfamily K member 9 (Homo sapiens), Q9NPC2 | FluxOR thallium flux fluorescence; active compounds read low;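 active = ratio B-score over 3 SD below the library mean, with starting fluorescence within 5 SD of its mean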;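 note: negative B-score means less thallium flux so channel inhibition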
KCNQ1 pot – potentiators or activators of KCNQ1 channel, primary screen, cell-based, thallium flux, high-throughput; AID 2648, 2010; Potassium voltage-gated channel subfamily KQT member 1 (Homo sapiens), P51787; hit rate 0.35% among 310,000; B-score at 10 µM; CHO-K1 KCNQ1, thallium flux FluxOR fluorescence; active compounds read high;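 active = fluorescence ratio B-score, a plate-corrected score, at least three library SD, with initial intensity B-score within 5 SD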
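System: Stable KCNQ1 CHO-K1 line | Incubation: 90 min dye loading and 20 min compound exposure, both at room temperature | Measure: Ratio B score | Medium: Assay buffer for compound exposure, DMSO matched across wells | Compound dosing: Single-concentration screen | Probe or stimulus: K+/Tl+ depolarizing stimulus | Measured by: Kinetic FluxOR fluorescence, 10 s baseline plus 110 s post-stimulus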
KCNK3 block – human KCNK3 channel inhibitors, primary screen, CHO cells, FluxOR thallium flux, B-score; FluxOR fluorescence; active compounds read low; hit rate 0.84% among 340,000; B-score at 10 µM; Potassium channel subfamily K member 3 (Homo sapiens), O14649;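 active = B-score under library mean minus 4 SD, starting fluorescence ratio at most library mean plus 5 SD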;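 note: more negative B-score means stronger inhibition of thallium flux through KCNK3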
hERG protect – hERG rescue from dofetilide block, primary screen, cell-based, CHO-hERG, FluxOR thallium flux, dofetilide IC70; Voltage-gated inwardly rectifying potassium channel KCNH2 (Homo sapiens), Q12809; dofetilide IC70 present; AID 1511, 2009; hit rate 0.51% among 310,000; activation (rescue from dofetilide block), less the hit threshold, % at 10 µM;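 active = activation above the mean of controls blocked by dofetilide plus 5 SD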;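 note: thallium influx through hERG after potassium depolarization seen as dye fluorescence rise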
Kir21 inh – inhibitors of mouse Kir2.1 inward-rectifier potassium channel. hit rate 0.85% among 310,000. AID 1672, 2009. B-score at 10 µM. HEK293-Kir2.1, FluxOR thallium flux fluorescence; active compounds read low. Inward rectifier potassium channel 2 (Mus musculus), P35561;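 active = fluorescence ratio B-score at or below minus 3 SD of library scores, with starting-brightness B-score within 2 SD, cut at about -4.2 in these data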;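 note: channel flux triggered by added potassium and thallium sulfate stimulus; B-score of peak minus minimum fluorescence over baseline after thallium stimulus; more negative B-score means stronger Kir2.1 block with less thallium influx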
KCNK9 block conf – KCNK9 potassium channel inhibitors, confirmation, HEK293 cells, thallium flux, duplicate; shares compounds with KCNK9 block; FluxOR thallium flux fluorescence; inhibition, % at 10 µM; hit rate 43% among 4,900; AID 492992, 2010;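 active = thallium signal inhibited by more than 5 SD of the compound-free buffer control wells, on both duplicate plates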
Kir21 sel – mouse Kir2.1 channel inhibition, confirmation, selectivity assay for KCNK9 modulator project, cell-based, HEK293, thallium flux; inhibition, % at 10 µM; shares compounds with KCNK9 block; Kir2.1 cells, FluxOR thallium flux fluorescence; hit rate 4% among 4,900;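 active = thallium signal drop more than 5 SD beyond the mean of the no-compound control wells, seen in both duplicate plates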;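 note: signal is fluorescence rise after thallium addition divided by baseline fluorescence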
KCNK9 uninduced – thallium flux in non-induced HEK293 cells, confirmation, counter-screen for KCNK9 inhibitor project, cell-based, second counter screen, non-induced KCNK9-HEK293; hit rate 40% among 4,900; inhibition, % at 10 µM; FluxOR thallium flux; AID 492997, 2010; shares compounds with KCNK9 block;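 active = thallium signal drop beyond 5 SD of the untreated control mean, on both duplicate plates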
Of the large screens only hits and unclear results are named; the others gave an inactive call (follow-up assays come after a bar, where shown).

COc1ccc(C(=O)Nc2cc(C(=O)c3ccccc3)c(C)oc2=O)cc1	none
Nc1c(C(=O)c2ccco2)oc2ccccc12	none (no result: KCNK3 block)
COc1ccc(CCC(=O)NNC(=O)c2ccc(OC)cc2)cc1	none (no result: Kir21 inh)
O=S(=O)(c1cccc(F)c1)N1CCN(Cc2ccc3c(c2)OCO3)CC1	none | KCNK9 block conf inactive | Kir21 sel inactive | KCNK9 uninduced inactive
Cc1ccc(NC(=O)c2nc(S(=O)(=O)Cc3ccccc3)ncc2Cl)cc1	none
CC(C)(C)OC(=O)N1CCC[C@H]1c1nnc(SCc2c(Cl)cccc2Cl)o1	none
CCOc1ccc2[nH]c3c(NCCOC)ncnc3c2c1	none
COc1ccc(C(=O)C2CC2c2ccc3c(c2)OCO3)cc1 (configuration not stated)	none | KCNK9 block conf inactive | Kir21 sel inactive | KCNK9 uninduced 30%
O=[N+]([O-])c1ccccc1CNCCO	none (no result: KCNQ1 block, KCNK9 block, KCNQ1 pot, hERG protect, Kir21 inh)
CCOC(=O)c1sc(NC(=O)CSc2nc(-c3ccco3)cc(C(F)(F)F)n2)c(C#N)c1C	none
O=S(=O)(Cc1cc(Oc2ccccc2)nc(-c2ccccc2)n1)c1ccccc1	none
Cc1cccc(N2CCN(C(=O)Cc3ccccc3[N+](=O)[O-])CC2)c1C	none | KCNK9 block conf inactive | Kir21 sel inactive | KCNK9 uninduced inactive
CC(C)[C@H](NC(=O)c1ccccc1Cl)C(=O)OCC(=O)N1CCCCC1	none (no result: KCNQ1 block, KCNK9 block, KCNQ1 pot, hERG protect, Kir21 inh)
CCN(CC)c1nc(C(N)=O)cc(-c2ccccc2)n1	KCNK9 block -8.5 | KCNK9 block conf inactive | Kir21 sel inactive | KCNK9 uninduced inactive
CCN(C(=S)Nc1ccc(Oc2ccccc2)cc1)c1ccccc1	none | KCNK9 block conf inactive | Kir21 sel inactive | KCNK9 uninduced inactive
COc1cc(C)ccc1OCc1cc(C(=O)N2CCC(c3ccc(F)cc3)C2)no1 (configuration not stated)	none | KCNK9 block conf inactive | Kir21 sel inactive | KCNK9 uninduced inactive
CCN1CC2=C(OC(N)=C(C#N)C2c2cccs2)/C(=C/c2cccs2)C1 (configuration not stated)	KCNK9 block -8.9 | KCNK9 block conf 35% | Kir21 sel inactive | KCNK9 uninduced 31%
CCOCc1c(C(=O)NC2=Nc3ccccc3NC(CC)=C2C(=O)OCC)oc2ccccc12	KCNK9 block -16 | KCNK9 block conf 47% | Kir21 sel inactive | KCNK9 uninduced inactive
Cc1cc(C2(c3ccc(O)c(C)c3)OC(=O)c3ccccc32)ccc1O	KCNK9 block -12 | KCNK9 block conf 55% | Kir21 sel inactive | KCNK9 uninduced inactive
CCn1c(=O)n(CC)c2cc(N3CCCC3)c(NC(=O)c3ccccc3OC)cc21	KCNK9 block -9 | KCNK9 block conf 42% | Kir21 sel inactive | KCNK9 uninduced inactive
CCOC(=O)CNC(=O)Cn1cnc2c(nnn2-c2ccc(OC)cc2)c1=O	none
CC1(c2ccc(Cl)cc2)NC(=O)N(CC(=O)Nc2cccnc2Cl)C1=O (configuration not stated)	none
COC(=O)C1=C(C)NC(=O)NC1c1ccc(-c2ccc(Cl)cc2)o1 (configuration not stated)	none
Cc1ccccc1CN(CC(=O)Nc1cccc([N+](=O)[O-])c1)S(=O)(=O)c1ccc(Cl)cc1	KCNQ1 block 9 | KCNK9 block conf inactive | Kir21 sel inactive | KCNK9 uninduced inactive
CCOc1ccc(NS(=O)(=O)c2ccc(C(=O)N3CCCC(C)C3)cc2)cc1 (configuration not stated)	none | KCNK9 block conf inactive | Kir21 sel inactive | KCNK9 uninduced inactive
O=C(O)c1ccc(-c2nc(-c3cccc(C(F)(F)F)c3)cs2)cc1	none | KCNK9 block conf inactive | Kir21 sel inactive | KCNK9 uninduced inactive
Cc1sc2nc(C3CC3)nc(SCC(=O)N3c4ccccc4CC3C)c2c1C (configuration not stated)	none | KCNK9 block conf inactive | Kir21 sel inactive | KCNK9 uninduced inactive
Cc1c(N2C(=O)c3ccccc3C2=O)c(=O)n(-c2ccccc2)n1C	none
Cn1c(=O)c2ccccc2n(Cc2cccc(F)c2)c1=O	none
CCn1cc(CNC(=O)c2cccc([N+](=O)[O-])c2)c(C)n1	none
CCCNC(=O)c1onc(CSc2ccc(F)c(F)c2)c1C(=O)NCCC	none (no result: KCNK3 block)
CC(C)Cc1ccc(C(C)C(=O)OCC(=O)c2c[nH]c3ccccc23)cc1 (configuration not stated)	KCNK9 block -10 | KCNK9 block conf 24% | Kir21 sel inactive | KCNK9 uninduced 42%
Fc1ccc(N=c2ssnc2Cl)c(F)c1	none | KCNK9 block conf inactive | Kir21 sel inactive | KCNK9 uninduced inactive
CCn1c(-c2cc(-c3ccc(C)cc3)nc3ccccc23)n[nH]c1=S	none
CCOc1ccccc1NC(=O)n1ncc2c(C)cccc21	KCNK9 block -13 | KCNK9 block conf inactive | Kir21 sel inactive | KCNK9 uninduced 40%
Cn1cccc1C(=O)NC(=O)COC(=O)c1ccc(O)cc1	none
CC(C)c1csc(CN2CCC(n3nccc3NC(=O)Cc3ccccc3)CC2)n1	none
